From ChEMBL document CHEMBL1125616, “Perfluorinated analogues of poison ivy allergens. Synthesis and skin tolerogenic activity in mice” (1991)

Columns and labels:
Mus musculus [1] = species on record: Mus musculus; test: Ear thickness increase measured at 48 hr after challenge in group II on Day 10; type: functional
Procedure, shortened: (§1)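 Female BALB/c mice aged 6–7 weeks, 8 per group. On day 0 each mouse was pretreated epicutaneously on the shaved abdomen with 15.6 mmol in acetone/olive oil 4:1 (100 μL). The same dose was given on day 4 to sensitize. On day 8 the dorsal right ear was challenged with 1.56 mmol in acetone:olive oil (25 μL). Ear thickness was read by micrometer on days 9–12, and the increase taken at 48 h after challenge.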

Mus musculus [2] = species on record: Mus musculus; test: Ear thickness increase measured at 48 hr after challenge in group III on Day 10; type: functional; procedure, shortened: as §1
Mus musculus [3] = species on record: Mus musculus; test: Increase in ear thickness was determined in mice after 48 hr of application of compound at a concentration of 1.56 mmol to right ear; type: functional
Procedure, shortened: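 Cross-reaction test in female BALB/c mice aged 6–7 weeks. Mice were sensitized on day 0 on the shaved lower abdomen with 15.6 mmol in acetone/olive oil 4:1 (100 μL). Four days later groups of 8 were challenged on the dorsal right ear with 1.56 mmol (25 μL). Ear thickness was measured by micrometer, and the increase taken at 48 h after challenge.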

Mus musculus [4] = species on record: Mus musculus; test: A challenge dose of 1.56 mmol (25 uL) was applied to right ear in group II; type: functional; procedure, shortened: as §1
Mus musculus [5] = species on record: Mus musculus; test: A challenge dose of 1.56 mmol (25 uL) was applied to right ear in group III on Day 8; type: functional; procedure, shortened: as §1
Mus musculus [6] = species on record: Mus musculus; test: Mice was pretreated with 15.6 mmol (100 uL) on shaved abdomen in group II on Day 0
Mus musculus [7] = species on record: Mus musculus; test: Mice was sensitized with 15.6 mmol (100 uL) on shaved abdomen in group II on Day 4
Mus musculus [8] = species on record: Mus musculus; test: Mice was pretreated with 15.6 mmol (100 uL) on shaved abdomen in group III on Day 0
Mus musculus [9] = species on record: Mus musculus; test: Mice was sensitized with 15.6 mmol (100 uL) on shaved abdomen in group III on Day 4

Structure (SMILES)	Ear thickness (Mus musculus [1])	Ear thickness (Mus musculus [2])	Ear thickness (Mus musculus [3])	Tolerance (Mus musculus [4])	Tolerance (Mus musculus [5])	Tolerance (Mus musculus [6])	Tolerance (Mus musculus [7])	Tolerance (Mus musculus [8])	Tolerance (Mus musculus [9])
Oc1cccc(CCCCCCCCCCCC(F)(F)C(F)(F)C(F)(F)C(F)(F)F)c1O	26 µm	15 µm	162 µm	10	9	9	10	9	9
CCCCCCCCCCCCCCCc1cccc(O)c1O			68.5 µm						
Oc1cccc(CCCCCC(F)(F)C(F)(F)C(F)(F)C(F)(F)C(F)(F)C(F)(F)F)c1O			142 µm						
